# Data published in PubChem BioAssay.
# Unmarked numbers belong to inactive results. Activity calls are given as the source filed them.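 Rule for the calls, unless noted: active = growth inhibition above a set limit, 3 SD over mean compound inhibition, in both replicates (cut at about 43% in these data); inconclusive = above the limit in only one replicate; inactive = at or below the limit in both replicates.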
# Experiment: S. cerevisiae growth inhibition in permissive medium (OD615), pilot counter-assay for S. cerevisiae lifespan shortening project, permissive growth control (AID 705;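 active = growth inhibition above 25% in both replicates, a cutoff set 3 SD above the mean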)
# Conditions: OD615, 24 h, at 10 µM, stronger effect = higher value
# How it was run: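 Material: engineered DeaD yeast; Compound: one dose 10 µM, DMSO 0.25% final; Detection: absorbance (optical density) at 615 nm; Buffer or medium: permissive raffinose/galactose medium; Timing: 24 h exposure, 30 °C.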
row,SMILES,growth inhibition
1,O=C(Nc1ccncc1)c1ccccc1F,-0.355%
2,COC(=O)C1C(=O)c2c([nH]c(C(=O)OC3CCCCCC3)c2C)CC1C (stereo not drawn),1.09%
3,O=C1CCC(=O)N1c1ccc(CSc2nnnn2C2CCCCC2)cc1,-0.7%
4,Cc1ccc(C2CC(c3cccc(C)c3)n3ncnc3N2)cc1 (stereo not drawn),3.83%
5,CCOc1cccc(NC(=O)c2ccc(S(=O)(=O)N(C)C)cc2)c1,-7.19%
6,COc1ccc(C2N(c3ccc(OC)cc3)C(=O)C3CCCN32)cc1 (stereo not drawn),-3.41%
7,Fc1cccc(-c2cc3nc4c(c(N5CCC6(CC5)OCCO6)n3n2)CCCC4)c1,3.03%
8,O=C(COC(=O)C1CC(=O)N(C2CCCCC2)C1)c1ccc(F)cc1 (stereo not drawn),-2.56%
9,CCOC(=O)CSC(CC)C(=O)Nc1nnc(CC)s1 (stereo not drawn),-15.4%
10,CC(=O)c1cccc(NC(=O)Nc2cc3sccc3n2C)c1,10.3%
11,CN(C)S(=O)(=O)c1ccc(C(=O)Nc2ccc(F)cc2F)cc1,-14.5%
12,Cc1ccc(C(=O)N2CCN(c3ccccc3)CC2)cc1C,3.37%
13,CC(=O)c1c(C)nc2ccc(Br)cc2c1C(=O)O,-10.2%
14,COc1ccc(-c2nc(CS(=O)CC(=O)NCC3CCCO3)c(C)o2)cc1 (stereo not drawn),-7.51%
15,Cn1cccc1Cc1nnc(SCC(=O)Nc2nccs2)n1CCc1ccccc1,19.9%
16,CCCC(=O)c1cc(F)c(N2CCN(S(=O)(=O)c3ccccc3)CC2)cc1C,-7.04%
17,COc1ccccc1CNC(=O)c1cnc2ccccn2c1=O,-6.47%
18,O=C(O)c1cccc(-n2cnnn2)c1,1.37%
19,Cc1oc(-c2ccc(Cl)cc2)nc1CS(=O)CC(=O)NCCN1CCCC1 (stereo not drawn),-4.58%
20,O=C(CCn1c(=S)[nH]c2ccccc2c1=O)N1CCOCC1,-0.255%
21,CCCC(=O)C1=C(O)C(C(=O)OC)C(C)(C)CC1=Nc1ccccc1 (stereo not drawn),-12.6%
22,O=C(Nc1nccs1)c1cc(S(=O)(=O)N2CCCCC2)ccc1Cl,-6.76%
23,COC(=O)Nc1c(C(=O)OC)cc(OC)c(OC)c1OC,-3.62%

# Experiment: S. cerevisiae growth inhibition in restrictive medium, OD615, pilot screen, restrictive growth control, yeast lifespan reduction project (AID 706);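 note: modified DeaD lifespan yeast strain shifted to restrictive glucose medium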
# Conditions: OD615, 48 h, at 10 µM, stronger effect = higher value
# How it was run: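 Buffer or medium: restrictive glucose medium (CSMM-D); test system: modified S. cerevisiae; doses: single dose of 10 µM compound final, 0.25% DMSO; schedule: 48 h compound exposure at 30 °C; detection: absorbance (optical density) measured at 615 nm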
row,SMILES,growth inhibition
1,COc1cc(Cl)c(S(=O)(=O)n2cnc(C)c2)cc1Cl,0.12%
2,O=C(CN1CCOc2ccccc21)NCc1ccccc1,4.34%
3,CC(C)CCNC(=O)CCS(=O)(=O)c1cccc2nonc12,-22.1%
4,O=C1CC(c2ccc(S(=O)(=O)NCc3ccccc3)cc2)CN1 (stereo not drawn),-21%
5,CC(=O)c1ccc(NC(=O)CSC(C)C)cc1,-18.6%
6,CCn1cc(C(=O)NCC2CCCO2)c2cc(OC)c(OC)cc2c1=O (stereo not drawn),-20.1%
7,COc1ccc(CNc2nc3c(c(=O)[nH]c(=O)n3C)n2Cc2ccccc2C)cc1,-13.7%
8,Cc1cc(C)nc(NS(=O)(=O)c2ccc(Br)s2)c1,-7.46%
9,CC(C)CCSc1nnc(Cn2c(=O)sc3ccccc32)n1C,2.02%
10,O=P(/C(=N/O)Sc1ccccc1)(N1CCOCC1)N1CCOCC1,1.87%
11,CC1(C)Cc2c(C#N)c(N)sc(=S)c2CO1,67% (active)
12,CCOC(=O)N1CCN(C(=O)COc2ccc(Br)cc2)CC1,11.8%
13,COc1ccc(-c2nc(C(N)=O)c3[nH]c(=O)n(-c4ccccc4OC)c3n2)c(OC)c1,4.02%
14,O=C(Nc1nc(-c2ccccc2)cs1)c1cccs1,-1.27%
15,CC(NC(=O)C1CCC1)c1ccc2c(c1)OCO2 (stereo not drawn),-5.42%
16,Cc1cc(N2C(=O)CC(Cc3ccccc3)C2=O)no1 (stereo not drawn),-11.5%
17,Cc1cc(C)n2nc3nc4c(cc3c2n1)CCCC4,-14.6%
18,O=C(Nc1ccncc1)c1ccccc1F,0.36%
19,COC(=O)C1C(=O)c2c([nH]c(C(=O)OC3CCCCCC3)c2C)CC1C (stereo not drawn),2.59%
20,O=C1CCC(=O)N1c1ccc(CSc2nnnn2C2CCCCC2)cc1,4.66%

row,SMILES,growth inhibition
1,Cc1ccc(C2CC(c3cccc(C)c3)n3ncnc3N2)cc1 (stereo not drawn),15.5%
2,CCOc1cccc(NC(=O)c2ccc(S(=O)(=O)N(C)C)cc2)c1,-8.01%
3,COc1ccc(C2N(c3ccc(OC)cc3)C(=O)C3CCCN32)cc1 (stereo not drawn),2.04%
4,Fc1cccc(-c2cc3nc4c(c(N5CCC6(CC5)OCCO6)n3n2)CCCC4)c1,-2.67%
5,O=C(COC(=O)C1CC(=O)N(C2CCCCC2)C1)c1ccc(F)cc1 (stereo not drawn),0.43%
6,CCOC(=O)CSC(CC)C(=O)Nc1nnc(CC)s1 (stereo not drawn),-6%
7,CC(=O)c1cccc(NC(=O)Nc2cc3sccc3n2C)c1,10.1%
8,CN(C)S(=O)(=O)c1ccc(C(=O)Nc2ccc(F)cc2F)cc1,0.42%
9,Cc1ccc(C(=O)N2CCN(c3ccccc3)CC2)cc1C,8.08%
10,CC(=O)c1c(C)nc2ccc(Br)cc2c1C(=O)O,8.3%
11,COc1ccc(-c2nc(CS(=O)CC(=O)NCC3CCCO3)c(C)o2)cc1 (stereo not drawn),15.5%
12,Cn1cccc1Cc1nnc(SCC(=O)Nc2nccs2)n1CCc1ccccc1,62.6% (active)
13,CCCC(=O)c1cc(F)c(N2CCN(S(=O)(=O)c3ccccc3)CC2)cc1C,-27.6%
14,COc1ccccc1CNC(=O)c1cnc2ccccn2c1=O,8.2%
15,O=C(O)c1cccc(-n2cnnn2)c1,1.52%
16,Cc1oc(-c2ccc(Cl)cc2)nc1CS(=O)CC(=O)NCCN1CCCC1 (stereo not drawn),-1.17%
17,O=C(CCn1c(=S)[nH]c2ccccc2c1=O)N1CCOCC1,9.25%
18,CCCC(=O)C1=C(O)C(C(=O)OC)C(C)(C)CC1=Nc1ccccc1 (stereo not drawn),-6.79%
19,O=C(Nc1nccs1)c1cc(S(=O)(=O)N2CCCCC2)ccc1Cl,-16.1%
20,COC(=O)Nc1c(C(=O)OC)cc(OC)c(OC)c1OC,-6.57%
